Tests used:
[1] = molecular target: T1, Delta-type opioid receptor (Homo sapiens, UniProt P41143); test: Intrinsic agonist activity at human delta opioid receptor expressed in CHO cells by [35S]GTPgammaS binding assay; format: functional, cell-based
[2] = molecular target: T2, Kappa-type opioid receptor (Homo sapiens, UniProt P41145); test: Displacement of [3H]U-69593 from human kappa opioid receptor expressed in CHO cells; format: cell-based
Method in brief: (§1)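 Competition radioligand binding at the human receptors, run at the Psychoactive Drug Screening Program. Radioligands were [3H]DAMGO (MOR), [3H]DADLE (DOR) and [3H]U69,593 (KOR). Radioligand Kd determined by homologous competition binding with the receptor-specific radioligand. Ki values reported.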

[3] = molecular target: T1, Delta-type opioid receptor; test: Displacement of [3H]DADLE from human delta opioid receptor expressed in CHO cells; format: cell-based
Method in brief: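 Competition radioligand binding at the human receptors, run at the Psychoactive Drug Screening Program. Radioligand Kd determined by homologous competition binding with the receptor-specific radioligand. Ki values reported.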

Mu-type opioid receptor [4] = molecular target: T3, Mu-type opioid receptor (Homo sapiens, UniProt P35372); test: Displacement of [3H]DAMGO from human mu opioid receptor expressed in CHO cells; format: cell-based; method in brief: as §1
[5] = molecular target: T2, Kappa-type opioid receptor; test: Agonist activity at human kappa opioid receptor expressed in CHO cells by [35S]GTPgammaS binding assay relative to U50,488; format: functional, cell-based
Method in brief: (§2)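 Membranes from CHO cells over-expressing the human receptor. Stimulated [35S]GTPγS binding measured with eight concentrations chosen to define both asymptotes of the concentration-response curve. EC50 and Emax calculated. Emax expressed as a percentage of the Emax of the standard agonist on the same plate: DAMGO (mu), DPDPE (delta), U50,488 (kappa). Mean ± SE of at least three experiments.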

[6] = molecular target: T2, Kappa-type opioid receptor; test: Agonist activity at human kappa opioid receptor expressed in CHO cells by [35S]GTPgammaS binding assay; format: functional, cell-based; method in brief: as §2
Mu-type opioid receptor [7] = molecular target: T3, Mu-type opioid receptor; test: Agonist activity at human mu opioid receptor expressed in CHO cells by [35S]GTPgammaS binding assay relative to DAMGO; format: functional, cell-based; method in brief: as §2
Mu-type opioid receptor [8] = molecular target: T3, Mu-type opioid receptor; test: Agonist activity at human mu opioid receptor expressed in CHO cells by [35S]GTPgammaS binding assay; format: functional, cell-based; method in brief: as §2
[9] = molecular target: T2, Kappa-type opioid receptor; test: Antagonist activity at human kappa opioid receptor expressed in CHO cells by [35S]GTPgammaS binding assay; format: functional, cell-based
Method in brief: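 Inhibition of [35S]GTPγS binding stimulated by the selective agonist in CHO cells over-expressing the human receptor. Agonists were DPDPE (delta) and U69,593 (kappa). Agonist dose-response curves run with and without a single concentration of test compound. Ke = [L]/(DR−1), where DR is the ratio of agonist EC50 with and without test compound. Mean ± SE of at least three experiments.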

[10] = molecular target: T1, Delta-type opioid receptor; test: Agonist activity at human delta opioid receptor expressed in CHO cells by [35S]GTPgammaS binding assay relative to DPDPE; format: functional, cell-based; method in brief: as §2
[11] = molecular target: T1, Delta-type opioid receptor; test: Agonist activity at human delta opioid receptor expressed in CHO cells by [35S]GTPgammaS binding assay; format: functional, cell-based; method in brief: as §2
[12] = molecular target: T1, Delta-type opioid receptor; test: Intrinsic activity at human delta opioid receptor expressed in CHO cells by [35S]GTPgammaS binding assay; format: functional, cell-based

T2 sequence (P41145 whole entry): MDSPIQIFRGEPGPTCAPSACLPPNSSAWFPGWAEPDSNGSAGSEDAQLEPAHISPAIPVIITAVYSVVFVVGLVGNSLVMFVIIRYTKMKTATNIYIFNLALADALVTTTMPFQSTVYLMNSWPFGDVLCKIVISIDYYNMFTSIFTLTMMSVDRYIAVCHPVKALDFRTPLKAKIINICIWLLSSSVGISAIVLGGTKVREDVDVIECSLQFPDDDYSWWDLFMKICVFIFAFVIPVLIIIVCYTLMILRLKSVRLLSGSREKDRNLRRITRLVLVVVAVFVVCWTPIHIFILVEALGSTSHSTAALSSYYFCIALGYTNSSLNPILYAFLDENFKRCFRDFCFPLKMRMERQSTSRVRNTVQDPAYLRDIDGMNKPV
T1 sequence (P41143 whole entry): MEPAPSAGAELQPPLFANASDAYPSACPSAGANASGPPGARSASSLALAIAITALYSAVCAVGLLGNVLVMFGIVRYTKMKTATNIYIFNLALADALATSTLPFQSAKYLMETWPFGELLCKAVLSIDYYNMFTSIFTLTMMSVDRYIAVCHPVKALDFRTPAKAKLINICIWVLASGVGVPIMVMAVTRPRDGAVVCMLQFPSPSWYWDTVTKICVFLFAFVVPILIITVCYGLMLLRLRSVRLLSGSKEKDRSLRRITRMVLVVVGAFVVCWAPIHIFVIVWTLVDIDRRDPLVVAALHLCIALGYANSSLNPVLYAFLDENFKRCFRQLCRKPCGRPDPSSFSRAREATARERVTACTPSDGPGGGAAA
T3 sequence (P35372 whole entry): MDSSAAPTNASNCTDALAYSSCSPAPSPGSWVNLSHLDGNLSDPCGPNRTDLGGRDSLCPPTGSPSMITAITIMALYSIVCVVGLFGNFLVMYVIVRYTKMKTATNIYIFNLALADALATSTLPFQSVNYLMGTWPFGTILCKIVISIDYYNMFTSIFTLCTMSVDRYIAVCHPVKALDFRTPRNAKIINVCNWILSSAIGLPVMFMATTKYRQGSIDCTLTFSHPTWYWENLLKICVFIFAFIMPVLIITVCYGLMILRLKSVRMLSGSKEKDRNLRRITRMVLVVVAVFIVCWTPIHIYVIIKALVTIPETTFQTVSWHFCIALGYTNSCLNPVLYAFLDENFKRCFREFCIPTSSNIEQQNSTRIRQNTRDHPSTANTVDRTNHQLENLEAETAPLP

Compound | Agonist potency [1] [nM] | Ki [2] [nM] | Ki [3] [nM] | Ki (Mu-type opioid receptor [4]) [nM] | Emax [5] [%] | EC50 [6] [nM] | Emax (Mu-type opioid receptor [7]) [%] | EC50 (Mu-type opioid receptor [8]) [nM] | Ke [9] [nM] | Emax [10] [%] | EC50 ([11]; cho) [nM] | EC50 (Mu-type opioid receptor [8]; cho) [nM] | EC50 [11] [nM] | Intrinsic activity [12] [µM]
CCCN[C@H]1C[C@H]2C[C@@](c3cccc(O)c3)(C1)[C@H](C)CN2CCCc1ccccc1 | > 5000 | 1.4 | 73.8 | 1.66 | 20.7 | 293 | 57 | 18 |  |  |  |  |  | 
C[C@@H]1CN(CCCc2ccccc2)[C@H]2C[C@H](N)C[C@]1(c1cccc(O)c1)C2 |  |  |  |  |  |  | 74 |  | 10.1 | 101 | 7.5 | 19.5 |  | 
C[C@H]1CN(CCCc2ccccc2)[C@@H]2C[C@@H](N)C[C@@]1(c1cccc(O)c1)C2 | > 5000 |  |  |  |  |  | 44 | 20.6 | 21.7 |  |  |  |  | 
C[C@@H]1CN(CCCc2ccccc2)[C@H]2C[C@H](N(C)CC3CC3)C[C@]1(c1cccc(O)c1)C2 |  | 0.92 | 9.04 | 0.43 | 38 | 40 | 109 | 2.7 |  | 24 |  |  | 10.3 | 
CCN[C@H]1C[C@H]2C[C@@](c3cccc(O)c3)(C1)[C@H](C)CN2CCCc1ccccc1 | > 5000 | 8.22 | 264 | 3.35 |  |  | 14 | 33 |  |  |  |  |  | 
C[C@@H]1CN(CCCc2ccccc2)[C@@H]2CCC[C@]1(c1cccc(O)c1)C2 |  | 7.79 | 161 | 1.61 |  |  |  |  |  |  |  |  |  | 
CN[C@H]1C[C@H]2C[C@@](c3cccc(O)c3)(C1)[C@H](C)CN2CCCc1ccccc1 |  | 20.9 | 36.2 | 0.371 |  |  | 105 | 15 |  | 101 |  |  | 14.8 | 
C[C@@H]1CN(CCCc2ccccc2)[C@H]2C[C@H](NCC3CC3)C[C@]1(c1cccc(O)c1)C2 |  | 13.7 |  | 7.55 |  |  | 52 | 130 |  |  |  |  |  | 
CCN(C)[C@H]1C[C@H]2C[C@@](c3cccc(O)c3)(C1)[C@H](C)CN2CCCc1ccccc1 | > 5000 |  |  |  |  |  | 94 | 60 |  |  |  |  |  | > 5
C[C@@H]1CN(CCCc2ccccc2)[C@H]2C[C@H](N(C)C)C[C@]1(c1cccc(O)c1)C2 |  | 9.9 | 18.4 | 0.28 |  |  | 104 | 6.5 |  | 55 |  |  | 38 | 
